Data as given in ChEMBL document CHEMBL2390912, “Aromatic glycosyl disulfide derivatives: evaluation of their inhibitory activities against Trypanosoma cruzi” (Bioorg Med Chem Lett, 2013).

Legend:
Trypanosoma cruzi [1] = experiment: Trypanocidal activity against Trypanosoma cruzi Y trypomastigotes infected in human HeLa cells at 37 degC after 18 hrs by resazurin assay; format: functional, organism-based
How it was run: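 Tissue culture-derived trypomastigotes treated for 18 h at 37 °C. Read-out by fluorescence.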

Trypanosoma cruzi [2] = experiment: Trypanocidal activity against Trypanosoma cruzi Y trypomastigotes infected in human HeLa cells at 4 degC after 18 hrs by hemocytometric analysis; format: functional, organism-based

With `O=C(Cn1ccnc1[N+](=O)[O-])NCc1ccccc1` [BENZNIDAZOLE] the IC50 (Trypanosoma cruzi [1]) was 25.6 µM and the IC50 (Trypanosoma cruzi [2]) was no less than 500 µM.
